Experimental data from ChEMBL document CHEMBL5705898 (Proc Natl Acad Sci U S A, 2014).

What was measured:
[1] = biological target: Neuropeptide Y receptor type 1 (Homo sapiens) (UniProt P25929); assay: Inhibition of human Y1 receptor at 10 uM relative to control
[2] = biological target: Mitogen-activated protein kinase 1 (Homo sapiens) (UniProt P28482); assay: Inhibition of human ERK2 (P42mapk) at 10 uM relative to control
[3] = biological target: Beta-1 adrenergic receptor (Homo sapiens) (UniProt P08588); assay: Inhibition of human beta 1 receptor at 10 uM relative to control
Beta-1 adrenergic receptor (Homo sapiens), sequence (P08588 whole entry, looked up): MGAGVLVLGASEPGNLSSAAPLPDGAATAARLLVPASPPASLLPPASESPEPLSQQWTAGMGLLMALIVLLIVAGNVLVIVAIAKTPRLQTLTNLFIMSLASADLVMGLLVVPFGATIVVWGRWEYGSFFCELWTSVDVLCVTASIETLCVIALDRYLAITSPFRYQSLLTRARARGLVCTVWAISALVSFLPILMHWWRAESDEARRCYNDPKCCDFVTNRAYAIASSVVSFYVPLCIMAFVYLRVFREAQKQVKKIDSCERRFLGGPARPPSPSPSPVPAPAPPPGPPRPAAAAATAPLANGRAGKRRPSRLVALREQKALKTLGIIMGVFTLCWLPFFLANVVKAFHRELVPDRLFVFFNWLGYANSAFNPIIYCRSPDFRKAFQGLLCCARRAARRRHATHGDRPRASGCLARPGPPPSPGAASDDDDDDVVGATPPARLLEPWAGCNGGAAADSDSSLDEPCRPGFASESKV

[4] = biological target: High affinity choline transporter 1 (Homo sapiens) (UniProt Q9GZV3); assay: Inhibition of human choline transporter (CHT1) at 10 uM relative to control
[5] = biological target: Beta-secretase 1 (Homo sapiens) (UniProt P56817); assay: Inhibition of human BACE-1 at 10 uM relative to control
[6] = biological target: Sodium-dependent dopamine transporter (Homo sapiens) (UniProt Q01959); assay: Inhibition of human dopamine transporter at 10 uM relative to control
Homo sapiens [7] = species on record: Homo sapiens; assay: Inhibition of human TNF-alpha at 10 uM relative to control
[8] = biological target: cGMP-inhibited 3',5'-cyclic phosphodiesterase 3B (Homo sapiens) (UniProt Q13370); assay: Inhibition of human PDE3B at 10 uM relative to control
[9] = biological target: Corticotropin-releasing factor receptor 1 (Homo sapiens) (UniProt P34998); assay: Inhibition of human CRF1 receptor at 10 uM relative to control
Corticotropin-releasing factor receptor 1 (Homo sapiens), sequence (P34998 whole entry): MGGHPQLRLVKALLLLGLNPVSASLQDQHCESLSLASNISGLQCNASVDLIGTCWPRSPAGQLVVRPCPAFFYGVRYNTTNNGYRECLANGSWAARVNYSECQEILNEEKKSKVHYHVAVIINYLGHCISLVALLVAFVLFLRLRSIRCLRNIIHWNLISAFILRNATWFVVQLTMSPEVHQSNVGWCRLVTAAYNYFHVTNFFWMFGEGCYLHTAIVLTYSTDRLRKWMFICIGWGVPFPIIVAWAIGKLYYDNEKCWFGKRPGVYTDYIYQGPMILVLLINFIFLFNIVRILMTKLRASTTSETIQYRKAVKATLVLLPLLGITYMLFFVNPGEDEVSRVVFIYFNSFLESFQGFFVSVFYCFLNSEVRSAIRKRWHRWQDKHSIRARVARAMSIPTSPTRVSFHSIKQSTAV

[10] = biological target: Peroxisome proliferator-activated receptor gamma (Homo sapiens) (UniProt P37231); assay: Inhibition of human PPARgamma at 10 uM relative to control
Homo sapiens [11] = species on record: Homo sapiens; assay: Inhibition of central BZD receptor (unknown origin) at 10 uM relative to control
Homo sapiens [12] = species on record: Homo sapiens; assay: Inhibition of kainate receptor (unknown origin) at 10 uM relative to control
[13] = biological target: Apelin receptor (Homo sapiens) (UniProt P35414); assay: Inhibition of human APJ at 10 uM relative to control
[14] = biological target: Vasoactive intestinal polypeptide receptor 1 (Homo sapiens) (UniProt P32241); assay: Inhibition of human VPAC1 at 10 uM relative to control
[15] = Inhibition of SETD7 D256A mutant (unknown origin) using biotinylated H3 (1-25) peptide as substrate incubated for 1 hrs in presence of 3H-SAM by radioactivity based assay; parameters: species or system Homo sapiens
Summary of the method: (§1)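 Scintillation proximity assay on recombinant E. coli-expressed human SETD7(1–366) mutant forms. Read-out was incorporation of the ³H-methyl group from ³H-SAM into histone H3(1–25) peptide, with 2 µM SAM, 2 µM H3(1–25) and 2 nM enzyme. IC50 is given as the mean ± SD of triplicate runs.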

[16] = biological target: Endothelin receptor type B (Homo sapiens) (UniProt P24530); assay: Inhibition of human ETB receptor at 10 uM relative to control
Endothelin receptor type B (Homo sapiens), sequence (P24530 whole entry): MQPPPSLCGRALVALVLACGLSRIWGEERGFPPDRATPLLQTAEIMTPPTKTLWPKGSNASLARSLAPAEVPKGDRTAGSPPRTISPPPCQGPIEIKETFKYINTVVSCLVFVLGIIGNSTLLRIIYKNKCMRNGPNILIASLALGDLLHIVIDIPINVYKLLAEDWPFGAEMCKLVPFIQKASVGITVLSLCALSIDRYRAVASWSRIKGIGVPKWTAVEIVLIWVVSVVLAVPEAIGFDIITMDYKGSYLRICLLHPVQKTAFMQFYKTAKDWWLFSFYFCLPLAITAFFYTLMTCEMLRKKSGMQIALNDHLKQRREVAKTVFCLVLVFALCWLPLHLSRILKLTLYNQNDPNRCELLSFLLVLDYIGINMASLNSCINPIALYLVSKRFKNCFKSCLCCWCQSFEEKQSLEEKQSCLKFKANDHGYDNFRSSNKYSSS

[17] = biological target: Type-2 angiotensin II receptor (Homo sapiens) (UniProt P50052); assay: Inhibition of human AT2 receptor at 10 uM relative to control
[18] = biological target: Tyrosine-protein kinase ABL1 (Homo sapiens) (UniProt P00519); assay: Inhibition of human Abl kinase at 10 uM relative to control
[19] = biological target: Melatonin receptor type 1A (Homo sapiens) (UniProt P48039); assay: Inhibition of human MT1 at 10 uM relative to control
[20] = biological target: cGMP-dependent 3',5'-cyclic phosphodiesterase (Homo sapiens) (UniProt O00408); assay: Inhibition of human PDE2A1 at 10 uM relative to control
[21] = biological target: Vasopressin V2 receptor (Homo sapiens) (UniProt P30518); assay: Inhibition of human V2 receptor at 10 uM relative to control
Motilin receptor = Motilin receptor (Homo sapiens, UniProt O43193); assay: Inhibition of human motilin receptor at 10 uM relative to control
[22] = biological target: Prostaglandin E2 receptor EP2 subtype (Homo sapiens) (UniProt P43116); assay: Inhibition of human EP2 receptor at 10 uM relative to control
[23] = biological target: Muscarinic acetylcholine receptor M1 (Homo sapiens) (UniProt P11229); assay: Inhibition of human M1 receptor at 10 uM relative to control
[24] = biological target: Muscarinic acetylcholine receptor M3 (Homo sapiens) (UniProt P20309); assay: Inhibition of human M3 receptor at 10 uM relative to control
Muscarinic acetylcholine receptor M3 (Homo sapiens), sequence (P20309 whole entry, looked up): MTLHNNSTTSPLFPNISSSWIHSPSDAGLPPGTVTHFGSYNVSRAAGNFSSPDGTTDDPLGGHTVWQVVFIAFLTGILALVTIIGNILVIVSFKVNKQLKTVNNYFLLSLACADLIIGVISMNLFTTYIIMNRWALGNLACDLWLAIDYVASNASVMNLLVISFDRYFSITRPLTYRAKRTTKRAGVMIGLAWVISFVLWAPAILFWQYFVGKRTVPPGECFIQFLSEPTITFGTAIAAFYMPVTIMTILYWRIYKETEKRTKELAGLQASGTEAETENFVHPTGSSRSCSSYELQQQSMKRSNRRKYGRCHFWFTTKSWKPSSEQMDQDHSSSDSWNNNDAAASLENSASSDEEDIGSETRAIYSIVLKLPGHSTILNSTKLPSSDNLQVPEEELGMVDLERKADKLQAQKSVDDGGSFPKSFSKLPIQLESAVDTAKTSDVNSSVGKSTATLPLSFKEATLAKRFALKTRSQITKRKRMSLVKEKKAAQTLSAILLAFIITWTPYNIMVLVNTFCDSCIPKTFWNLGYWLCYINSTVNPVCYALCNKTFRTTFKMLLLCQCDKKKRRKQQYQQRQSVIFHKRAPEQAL

[25] = biological target: Angiotensin-converting enzyme (Homo sapiens) (UniProt P12821); assay: Inhibition of human ACE at 10 uM relative to control
[26] = biological target: Cannabinoid receptor 1 (Homo sapiens) (UniProt P21554); assay: Inhibition of human CB1 receptor at 10 uM relative to control
[27] = Lipophilicity, logD of compound at pH 7.4; type: physicochemical; details: buffer
[28] = biological target: T1, Kappa-type opioid receptor (Homo sapiens, UniProt P41145); assay: Inhibition of human kappa opioid receptor at 10 uM relative to control
T1 sequence (P41145 whole entry): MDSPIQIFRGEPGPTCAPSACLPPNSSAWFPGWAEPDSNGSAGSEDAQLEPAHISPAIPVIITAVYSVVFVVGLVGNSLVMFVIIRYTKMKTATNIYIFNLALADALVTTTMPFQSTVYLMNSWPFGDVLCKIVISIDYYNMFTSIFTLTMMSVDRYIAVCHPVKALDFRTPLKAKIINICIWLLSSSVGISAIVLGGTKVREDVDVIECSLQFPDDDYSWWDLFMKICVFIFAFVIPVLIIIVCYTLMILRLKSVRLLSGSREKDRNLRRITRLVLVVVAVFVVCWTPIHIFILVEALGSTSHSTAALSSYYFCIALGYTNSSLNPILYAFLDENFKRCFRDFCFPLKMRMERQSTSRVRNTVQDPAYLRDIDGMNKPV

[29] = Inhibition of Ca2+ channel L, diltiazem site (unknown origin); parameters: species or system Homo sapiens
[30] = biological target: Histamine H4 receptor (Homo sapiens) (UniProt Q9H3N8); assay: Inhibition of human H4 receptor at 10 uM relative to control
[31] = biological target: Neprilysin (Homo sapiens) (UniProt P08473); assay: Inhibition of human neutral endopeptidase at 10 uM relative to control
Neprilysin (Homo sapiens), sequence (P08473 whole entry): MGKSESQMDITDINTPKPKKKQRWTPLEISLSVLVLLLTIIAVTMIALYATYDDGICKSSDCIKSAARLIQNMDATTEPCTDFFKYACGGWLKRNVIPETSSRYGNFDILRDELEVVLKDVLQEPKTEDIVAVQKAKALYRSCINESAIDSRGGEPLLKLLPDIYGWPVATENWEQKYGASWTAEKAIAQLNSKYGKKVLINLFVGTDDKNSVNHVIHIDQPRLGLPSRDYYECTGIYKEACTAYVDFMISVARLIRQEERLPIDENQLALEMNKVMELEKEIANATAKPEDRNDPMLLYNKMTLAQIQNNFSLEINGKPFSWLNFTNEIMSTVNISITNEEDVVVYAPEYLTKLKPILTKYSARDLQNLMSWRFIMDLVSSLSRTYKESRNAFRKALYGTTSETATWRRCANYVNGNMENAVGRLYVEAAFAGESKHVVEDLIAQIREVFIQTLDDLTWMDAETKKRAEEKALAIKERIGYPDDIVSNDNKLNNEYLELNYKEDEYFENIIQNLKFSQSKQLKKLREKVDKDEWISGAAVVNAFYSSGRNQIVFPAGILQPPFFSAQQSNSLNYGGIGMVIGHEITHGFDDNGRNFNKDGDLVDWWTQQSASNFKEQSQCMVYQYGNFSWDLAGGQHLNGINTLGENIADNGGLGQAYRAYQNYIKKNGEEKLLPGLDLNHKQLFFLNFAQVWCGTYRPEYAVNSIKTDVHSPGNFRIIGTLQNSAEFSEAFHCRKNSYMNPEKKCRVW

[32] = biological target: T1, Kappa-type opioid receptor; assay: Inhibition of human kappa opioid receptor
[33] = biological target: Type-1 angiotensin II receptor (Homo sapiens) (UniProt P30556); assay: Inhibition of human AT1 receptor at 10 uM relative to control
Type-1 angiotensin II receptor (Homo sapiens), sequence (P30556 whole entry): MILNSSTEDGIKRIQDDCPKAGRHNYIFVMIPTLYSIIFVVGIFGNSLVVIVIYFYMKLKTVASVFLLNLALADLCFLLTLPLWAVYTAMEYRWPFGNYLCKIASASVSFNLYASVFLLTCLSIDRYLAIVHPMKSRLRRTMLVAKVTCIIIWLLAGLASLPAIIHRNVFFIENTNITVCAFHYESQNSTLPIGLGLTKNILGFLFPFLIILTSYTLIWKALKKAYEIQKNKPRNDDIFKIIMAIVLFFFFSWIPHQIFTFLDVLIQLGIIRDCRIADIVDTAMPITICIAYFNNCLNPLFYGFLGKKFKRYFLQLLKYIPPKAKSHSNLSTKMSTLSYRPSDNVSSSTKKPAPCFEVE

[34] = biological target: 5-hydroxytryptamine receptor 2A (Homo sapiens) (UniProt P28223); assay: Inhibition of human 5-HT2A receptor at 10 uM relative to control
[35] = biological target: Leukotriene B4 receptor 1 (Homo sapiens) (UniProt Q15722); assay: Inhibition of human BLT1 at 10 uM relative to control
[36] = biological target: Interstitial collagenase (Homo sapiens) (UniProt P03956); assay: Inhibition of human MMP-1 at 10 uM relative to control
[37] = biological target: Angiotensin-converting enzyme 2 (Homo sapiens) (UniProt Q9BYF1); assay: Inhibition of human ACE-2 at 10 uM relative to control
Angiotensin-converting enzyme 2 (Homo sapiens), sequence (Q9BYF1 18-805 limits assumed): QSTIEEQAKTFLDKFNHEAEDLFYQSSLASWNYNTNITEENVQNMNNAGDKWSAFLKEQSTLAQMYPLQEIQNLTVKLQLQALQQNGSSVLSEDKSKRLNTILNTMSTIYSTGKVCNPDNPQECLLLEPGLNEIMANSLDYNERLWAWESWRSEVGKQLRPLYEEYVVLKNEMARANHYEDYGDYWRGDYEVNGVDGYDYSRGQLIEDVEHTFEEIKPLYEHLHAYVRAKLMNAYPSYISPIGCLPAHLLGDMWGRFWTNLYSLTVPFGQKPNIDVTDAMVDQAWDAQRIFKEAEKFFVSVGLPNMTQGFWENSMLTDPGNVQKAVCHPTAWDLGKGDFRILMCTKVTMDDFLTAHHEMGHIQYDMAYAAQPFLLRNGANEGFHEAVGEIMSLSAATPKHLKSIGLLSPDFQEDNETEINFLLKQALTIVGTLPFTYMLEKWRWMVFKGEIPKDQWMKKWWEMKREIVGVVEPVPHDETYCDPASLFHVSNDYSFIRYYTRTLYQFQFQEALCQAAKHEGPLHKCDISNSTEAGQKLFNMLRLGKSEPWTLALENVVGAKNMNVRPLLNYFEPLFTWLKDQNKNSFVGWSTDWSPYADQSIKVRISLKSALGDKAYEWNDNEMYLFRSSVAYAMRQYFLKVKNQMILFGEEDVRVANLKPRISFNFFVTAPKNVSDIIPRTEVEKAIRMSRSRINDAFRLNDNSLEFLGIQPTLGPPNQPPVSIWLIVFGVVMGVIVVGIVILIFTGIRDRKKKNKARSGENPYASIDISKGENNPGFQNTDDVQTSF

[38] = biological target: Endothelin-1 receptor (Homo sapiens) (UniProt P25101); assay: Inhibition of human ETA receptor at 10 uM relative to control
HFF = assay: Cytotoxicity against HFF cells assessed as reduction in cell viability at <50 uM by alamar blue assay; type: toxicity, cell-based; details: human
[39] = biological target: Muscarinic acetylcholine receptor M4 (Homo sapiens) (UniProt P08173); assay: Inhibition of human M4 receptor at 10 uM relative to control
[40] = biological target: Alpha-1B adrenergic receptor (Homo sapiens) (UniProt P35368); assay: Inhibition of human alpha 1B receptor at 10 uM relative to control
[41] = biological target: Acetylcholinesterase (Homo sapiens) (UniProt P22303); assay: Inhibition of human acetylcholinesterase at 10 uM relative to control
[42] = Inhibition of SETD7 H252W mutant (unknown origin) using biotinylated H3 (1-25) peptide as substrate incubated for 1 hrs in presence of 3H-SAM by radioactivity based assay; parameters: species or system Homo sapiens; summary of the method: as §1

Neuropeptide Y receptor type 1 (Homo sapiens), sequence (P25929 whole entry): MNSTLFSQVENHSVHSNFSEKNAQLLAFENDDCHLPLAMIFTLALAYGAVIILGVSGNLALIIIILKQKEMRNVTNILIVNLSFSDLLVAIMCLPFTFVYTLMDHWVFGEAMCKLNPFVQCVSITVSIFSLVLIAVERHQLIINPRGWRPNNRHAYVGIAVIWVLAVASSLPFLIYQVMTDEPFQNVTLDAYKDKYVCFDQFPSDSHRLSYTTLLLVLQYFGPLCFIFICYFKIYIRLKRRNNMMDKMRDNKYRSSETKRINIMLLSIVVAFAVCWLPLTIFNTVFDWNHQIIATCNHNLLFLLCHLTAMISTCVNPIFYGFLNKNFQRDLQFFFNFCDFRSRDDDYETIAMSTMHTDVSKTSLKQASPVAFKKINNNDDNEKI
Mitogen-activated protein kinase 1 (Homo sapiens), sequence (P28482 whole entry): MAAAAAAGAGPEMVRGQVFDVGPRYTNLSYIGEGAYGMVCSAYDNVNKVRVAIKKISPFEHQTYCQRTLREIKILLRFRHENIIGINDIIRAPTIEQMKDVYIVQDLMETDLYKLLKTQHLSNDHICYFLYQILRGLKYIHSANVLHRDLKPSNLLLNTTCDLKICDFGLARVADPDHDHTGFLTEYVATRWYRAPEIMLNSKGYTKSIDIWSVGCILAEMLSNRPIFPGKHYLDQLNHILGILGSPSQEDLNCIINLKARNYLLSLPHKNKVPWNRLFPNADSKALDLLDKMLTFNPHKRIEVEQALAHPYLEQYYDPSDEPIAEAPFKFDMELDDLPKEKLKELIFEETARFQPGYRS

## O=C([C@@H](Cc1cccc(C(F)(F)F)c1)NS(=O)(=O)c1cc(F)c2c(c1)CCNC2)N1CCCC1
[1]
  inhibition: -8%
[2]
  inhibition: 5%
[3]
  inhibition: -6%
[4]
  inhibition: 9%
[5]
  inhibition: 3%
[6]
  inhibition: 2%
Homo sapiens [7]
  inhibition: -4%
[8]
  inhibition: -5%
[9]
  inhibition: -7%
[10]
  inhibition: 7%
Homo sapiens [11]
  inhibition: 11%
Homo sapiens [12]
  inhibition: -3%
[13]
  inhibition: -5%
[14]
  inhibition: -8%
[15]
  IC50: 1.2 µM
[16]
  inhibition: 12%
[17]
  inhibition: 12%
[18]
  inhibition: 15%
[19]
  inhibition: 7%
[20]
  inhibition: -2%
[21]
  inhibition: 11%
Motilin receptor
  inhibition: 55%
[22]
  inhibition: -1%
[23]
  inhibition: 16%
[24]
  inhibition: 37%
[25]
  inhibition: -4%
[26]
  inhibition: 25%
[27]
  logD: 2.3
[28]
  inhibition: 55%
[29]
  IC50: 14 µM
[30]
  inhibition: -2%
[31]
  inhibition: -6%
[32]
  IC50: 3.8 µM
[33]
  inhibition: 15%
[34]
  inhibition: 3%
[35]
  inhibition: -8%
[36]
  inhibition: 1%
[37]
  inhibition: 4%
[38]
  inhibition: 10%
HFF
  Activity: Non-Toxic
[39]
  inhibition: 19%
[40]
  inhibition: 29%
[41]
  inhibition: 0%
[42]
  IC50: 2.63 µM
